Measurements of several laboratories.
Observed: cell growth or viability

Compound | cell line | method | time | IC50
C[C@H](NC(=O)c1cccc2ccccc12)C(=O)Nc1ccccc1Oc1ccccc1 | SK-N-FI | – | – | 3000 nM
CC(C)C[C@H](NC(=O)[C@H](Cc1ccccc1)NC(=O)c1cnccn1)B(O)O | BEN | ATP luminescence | – | 68 nM
C=C(C)[C@@H]1CC[C@]2(C(=O)O)CC[C@]3(C)[C@H](CC[C@@H]4[C@@]5(C)CC[C@H](O)C(C)(C)[C@@H]5CC[C@]43C)[C@@H]12 | DLD-1 | – | 48 h | 20000 nM
COc1cccc2c1C(=O)c1c(O)c3c(c(O)c1C2=O)C[C@@](O)(C(=O)CO)C[C@@H]3O[C@H]1C[C@H](N)[C@H](O)[C@H](C)O1 | SK-MEL | neutral red | 48 h | 0.7 µg/mL
CN(C)CCCN1c2ccccc2Sc2ccc(Cl)cc21 | human Hepatocyte | – | – | 26000 nM
Nc1ccn([C@@H]2O[C@H](CO)[C@@H](O)C2(F)F)c(=O)n1 | BXPC-3 | MTT | – | 28 nM
COc1cc([C@@H]2c3cc4c(cc3[C@@H](O[C@@H]3O[C@@H]5CO[C@@H](C)O[C@H]5[C@H](O)[C@H]3O)[C@H]3COC(=O)[C@H]23)OCO4)cc(OC)c1O | DLD-1 | fluorescence | 48 h | 1300 nM
CN(C(=O)COC(=O)/C=C/c1cccc([N+](=O)[O-])c1)C1CCS(=O)(=O)C1 (centres unmarked) | DLD-1 | ATP luminescence | 48 h | 1600 nM
Cc1nc(NC(=O)N2CCC[C@H]2C(N)=O)sc1-c1ccnc(C(C)(C)C(F)(F)F)c1 | SW48 | ATP luminescence | 96 h | 154 nM
C=C(C)C(=O)Nc1ccc(-c2c(-c3ccc(Oc4nccc(C)n4)c(F)c3)c3c(N)ncnc3n2C)cc1 | MFE-296 | ATP luminescence | 96 h | 9.96 nM
COc1cc(Nc2nccc(-c3cnn4nc(OC)ccc34)n2)cc(C(F)(F)F)c1 | NCI-H838 | ATP luminescence | – | 470 nM
Cc1ccc2[nH]c(=O)c3cc(C(=O)NCCCN(C)Cc4ccccc4)sc3c2c1 | BXPC-3 | MTT | 24 h | 10100 nM
Cc1nc(-c2cn3c(n2)-c2ccc(-c4cnn(C(C)(C)C(N)=O)c4)cc2OCC3)n(C(C)C)n1 | SW48 | ATP luminescence | 96 h | 21.5 nM
CCC[C@H](Nc1nc(-c2ccc(NC(=O)NCC)c(OC)c2)ncc1C)c1cccnc1 | BXPC-3 | fluorescence | 72 h | 37.1 nM
